Experiments:
HT-29 = assay: Anti-necroptotic activity in human HT-29 cells assessed as inhibition of TNFalpha/Z-VAD-fmk/AT-406-induced necroptosis preincubated for 30 mins followed by TNFalpha/Z-VAD-fmk/AT-406 addition and measured after 16 to 20 hrs by CCK-8 assay; type: functional, cell-based
[1] = Anti-necroptotic activity in human I2.1 cells assessed as inhibition of TNFalpha-induced necroptosis by measuring necroptosis recovery at 10 nM preincubated for 1 hr followed by TNFalpha addition and measured after 24 hrs by CCK-8 assay relative to control; type: functional; set-up: scale not given: the % may be the effect or the level left; conditions: time 25 hrs
How it was run: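 Human I2.1 cells from ATCC, seeded at low density in growth medium and incubated overnight. Compound added first. After 1 h, stimulated with TNF-α 20 ng mL⁻¹ and incubated a further 24 h. Viability read by CCK-8. Recovery is mean ± SD of at least two assays.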

Hepa 1-6 [2] = assay: Anti-necroptotic activity in mouse Hepa1-6 cells assessed as inhibition of TNFalpha/BV6/Z-VAD-induced necroptosis by measuring necroptosis recovery at 1 uM measured after 24 hrs by CCK-8 assay relative to control; type: functional; set-up: scale not given: the % may be the effect or the level left
How it was run: (§1)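 Murine Hepa1-6 cells from ATCC, seeded at low density and incubated overnight. Z-VAD 10 μM added 1 h ahead. Necroptosis then induced with TNF-α 20 ng mL⁻¹ plus BV6 10 μM, together with compound, for 24 h. Viability read by CCK-8. Recovery is mean ± SD of at least two assays.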

Hepa 1-6 [3] = assay: Anti-necroptotic activity in mouse Hepa1-6 cells assessed as inhibition of TNFalpha/BV6/Z-VAD-induced necroptosis by measuring necroptosis recovery at 10 nM measured after 24 hrs by CCK-8 assay relative to control; type: functional; set-up: scale not given: the % may be the effect or the level left; how it was run: as §1
[4] = molecular target: T1, Receptor-interacting serine/threonine-protein kinase 1 (Homo sapiens) (UniProt Q13546); assay: Inhibition of recombinant human N-terminal GST-tagged RIPK1 (1 to 327 residues) expressed in baculovirus infected Sf9 insect cells at 1 uM using myelin basic protein as substrate by ADP-glo assay relative to control
T1 sequence (whole entry): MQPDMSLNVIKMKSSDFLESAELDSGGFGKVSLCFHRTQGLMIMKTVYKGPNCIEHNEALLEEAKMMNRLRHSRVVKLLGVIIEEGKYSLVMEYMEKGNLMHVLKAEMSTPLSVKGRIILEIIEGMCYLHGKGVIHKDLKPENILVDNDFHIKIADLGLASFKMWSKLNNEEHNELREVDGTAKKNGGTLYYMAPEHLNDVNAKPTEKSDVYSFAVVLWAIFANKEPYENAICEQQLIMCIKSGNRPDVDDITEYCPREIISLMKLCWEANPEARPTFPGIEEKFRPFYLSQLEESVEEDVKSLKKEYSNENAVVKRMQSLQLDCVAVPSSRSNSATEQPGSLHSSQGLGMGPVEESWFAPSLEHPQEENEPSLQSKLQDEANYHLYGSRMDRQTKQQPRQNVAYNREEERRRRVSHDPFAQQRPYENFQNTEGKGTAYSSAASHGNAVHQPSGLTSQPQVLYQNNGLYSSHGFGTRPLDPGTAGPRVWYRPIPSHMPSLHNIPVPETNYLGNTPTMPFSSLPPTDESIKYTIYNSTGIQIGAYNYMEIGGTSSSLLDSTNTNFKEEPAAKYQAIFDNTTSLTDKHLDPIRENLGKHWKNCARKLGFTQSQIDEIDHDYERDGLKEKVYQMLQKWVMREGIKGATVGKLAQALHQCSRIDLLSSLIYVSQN
How it was run: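 RIPK1 kinase activity tested at 1 μM. Read-out is luminescence. Inhibition% = (DMSO-control specific signal − inhibitor specific signal)/DMSO-control specific signal × 100.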

[5] = Elimination half-life in Sprague-Dawley rat at 3 mg/kg, po by LC-MS/MS analysis; type: ADME, organism-based; conditions: in vivo, read-out: beta t1/2 (converted)
How it was run: (§2)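 Male Sprague Dawley rats, N = 3. Single oral dose of 3 mg kg⁻¹ in DMSO/0.5% HMPC (5/95, v/v). Blood taken at 0.25, 0.5, 1, 2, 4, 8 and 24 h. Serum drug levels measured by LC-MS/MS. Parameters reported as means.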

[6] = Tmax in Sprague-Dawley rat at 3 mg/kg, po by LC-MS/MS analysis; type: ADME, organism-based; conditions: in vivo; how it was run: as §2
[7] = Cmax in Sprague-Dawley rat at 3 mg/kg, po by LC-MS/MS analysis; type: ADME, organism-based; conditions: in vivo; how it was run: as §2
[8] = AUClast in Sprague-Dawley rat at 3 mg/kg, po by LC-MS/MS analysis; type: ADME, organism-based; conditions: in vivo; how it was run: as §2
Hepa 1-6 [9] = assay: Anti-necroptotic activity in mouse Hepa1-6 cells assessed as inhibition of TNFalpha/BV6/Z-VAD-induced necroptosis by measuring necroptosis recovery at 100 nM measured after 24 hrs by CCK-8 assay relative to control; type: functional; set-up: scale not given: the % may be the effect or the level left; how it was run: as §1

| Compound | Activity [1] [%] | Activity (Hepa 1-6 [2]) [%] | Activity (Hepa 1-6 [3]) [%] | also measured |
| --- | --- | --- | --- | --- |
| Cc1ccc(OCCCC(C)(C)O)cc1-c1ccnc(NC(=O)c2nc(Cc3ccccc3)n[nH]2)c1 | 90 | <0 | – | IC50 (HT-29): < 100 nM |
| CC(C)(O)CCCOc1ccc(Cl)c(-c2ccnc(NC(=O)c3nc4n(n3)C(c3ccccc3)CC4)c2)c1 (stereo not given) | 80.6 | 2.9 | – | – |
| Cc1ccc(OCCCC(C)(C)O)cc1-c1cc(NC(=O)c2nc3n(n2)C(c2ccccc2)CC3)ncc1Cl (stereo not given) | 56.2 | – | – | – |
| Cc1ccc(OCCN2CCOCC2)cc1-c1ccnc(NC(=O)c2nc3n(n2)[C@H](c2ccccc2)C[C@@H]3F)c1 | 97.9 | – | 102.4 | inhibition [4]: 79.1%; half-life [5]: 1.91 h; Tmax [6]: 0.67 h; Cmax [7]: 8.9 ng/mL; AUC(0-t) [8]: 15.2 ng·h/mL |
| Cc1ccc(OCCCC(C)(C)O)cc1-c1cnnc(NC(=O)c2nc3n(n2)C(c2ccccc2)CC3)c1 (stereo not given) | 53.6 | – | – | – |
| Cc1ccc(OCCC2CCOCC2)cc1-c1ccnc(NC(=O)c2nc3n(n2)C(c2ccccc2)CC3)c1 (stereo not given) | 91.9 | 96.6 | 3.7 | Activity (Hepa 1-6 [9]): 10.7% |
| Cc1ccc(OCCC2CCOCC2)cc1-c1ccnc(NC(=O)c2nc3n(n2)[C@@H](c2ccccc2)C[C@H]3F)c1 | – | – | – | inhibition [4]: < 0% |
| CC(C)(O)CCCOc1cccc(-c2ccnc(NC(=O)c3nc4n(n3)C(c3ccccc3)CC4)c2)c1 (stereo not given) | 86.1 | 2.2 | – | – |
| Cc1ccc(OCCCC(C)(C)O)cc1-c1ccnc(NC(=O)c2nc3n(n2)[C@H](c2ccccc2)C[C@H]3F)c1 (relative stereo) | 98.9 | 104.2 | 6.3 | Activity (Hepa 1-6 [9]): 41.3% |
| Cc1ccc(OCCN2CCOCC2)cc1-c1ccnc(NC(=O)c2nc3n(n2)[C@@H](c2ccccc2)C[C@H]3F)c1 | – | – | – | inhibition [4]: < 0% |
| Cc1ccc(OCCC2CCOCC2)cc1-c1ccnc(NC(=O)c2nc3n(n2)[C@H](c2ccccc2)C[C@@H]3F)c1 | 70.5 | – | 111.4 | inhibition [4]: 78.8% |
| Cc1ccc(OCCCC(C)(C)O)cc1-c1ccnc(NC(=O)c2nc3n(n2)C(c2ccc(F)cc2)CC3)c1 (stereo not given) | 60.1 | – | – | – |
| COc1ccc(C)c(-c2ccnc(NC(=O)c3nc4n(n3)C(c3ccccc3)CC4)c2)c1 (stereo not given) | 73.7 | – | – | – |
| Cc1ccc(OCCCC(C)(C)O)cc1-c1cc(NC(=O)c2nc3n(n2)C(c2ccccc2)CC3)ncc1F (stereo not given) | 58.1 | – | – | – |
| Cc1ccc(OCCCC(C)(C)O)cc1-c1ccnc(NC(=O)c2nc3n(n2)C(C2CCCC2)CC3)c1 (stereo not given) | 73.2 | – | – | – |
| Cc1ccc(OCC(C)(C)O)cc1-c1ccnc(NC(=O)c2nc3n(n2)C(c2ccccc2)CC3)c1 (stereo not given) | 98.2 | 94.1 | 3.8 | Activity (Hepa 1-6 [9]): 10.9% |
| Cc1ccc(OCCCC(C)(C)O)cc1-c1ccnc(NC(=O)c2nc3n(n2)[C@@H](c2ccccc2)C[C@H]3F)c1 (relative stereo) | 80.6 | 110 | 100.5 | Activity (Hepa 1-6 [9]): 107.6% |
| Cc1ccc(OCCCC(C)(C)O)cc1-c1ccnc(NC(=O)c2nc3n(n2)C(c2ccccc2)CC3)c1 (stereo not given) | 81.2 | 86.6 | 5.5 | Activity (Hepa 1-6 [9]): 26.1% |
| Cc1ccc(OCCCC(C)(C)O)cc1-c1cc(NC(=O)c2nc3n(n2)C(c2ccccc2)CC3)ncc1C (stereo not given) | 72.7 | – | – | – |
| Cc1ccc(OCCCC(C)(C)O)cc1-c1ccnc(NC(=O)c2nc3n(n2)C(C2CCCCC2)CC3)c1 (stereo not given) | 61.2 | – | – | – |
| Cc1ccc(OCCCC(C)(C)O)cc1-c1ccnc(NC(=O)c2nc3n(n2)C(c2cccc(F)c2)CC3)c1 (stereo not given) | 58.1 | – | – | – |
| Cc1ccc(OCCCC(C)(C)O)cc1-c1ccnc(NC(=O)c2nc3n(n2)C(c2ccccc2F)CC3)c1 (stereo not given) | 62.7 | – | – | – |
| Cc1ccc(OCCCC#N)cc1-c1ccnc(NC(=O)c2nc3n(n2)C(c2ccccc2)CC3)c1 (stereo not given) | 35.8 | – | – | – |

From ChEMBL document CHEMBL5579858, “Design, synthesis, and structure-activity relationship studies of 6,7-dihydro-5H-pyrrolo[1,2-b][1,2,4]triazole derivatives as necroptosis inhibitors” (RSC Med Chem, 2024)
